Measured values pooled from the literature.
Each line is one published result; the experiments were not run side by side.
Effect on: cell growth or viability

SMILES | cell line | assay | setting | IC50 [nM]
Cc1nc(Nc2ncc(C(=O)Nc3c(C)cccc3Cl)s2)cc(N2CCN(CCO)CC2)n1 | ASPC1 | MTT | – | 380
COc1cc(C(=O)Nc2cc(OCCN3CCCC3)c3ccccc3n2)nc(C(=O)Nc2cc(OCCN3CCCC3)c3ccccc3n2)c1 | WI-38 | ATP luminescence | 72 h | 3900
Cc1cc(C)cc(COc2cc3c(cc2OCc2cc(C)cc(C)c2)C2CC(O)(Cc4cn(CCCCCCNC(=O)CNc5ccc6c(c5)C(=O)N(C5CCC(=O)NC5=O)C6=O)nn4)CC(C)N2CC3)c1 (stereo not drawn) | ASPC1 | MTT | – | > 5000
COc1cc(Nc2nc(CN)cc3c(-c4ccccc4)n[nH]c23)cc(OC)c1OC | WI-38 | MTS | 48 h | > 10000
O=c1c(O)c(-c2cc(O)c(O)c(O)c2)oc2cc(O)cc(O)c12 | RT-4 | ATP luminescence | 72 h | 72700
Cc1cc(C)cc(COc2cc3c(cc2OCc2cc(C)cc(C)c2)[C@H]2C[C@](O)(Cc4cn(CCCCCCNC(=O)[C@@H](CC(C)C)NC(=O)[C@@H](O)[C@H](N)Cc5ccccc5)nn4)C[C@H](C)N2CC3)c1 | ASPC1 | MTT | – | 1480
NCCOc1cc(C(=O)Nc2cc(OCCN)c3ccccc3n2)nc(C(=O)Nc2cc(OCCN)c3ccccc3n2)c1 | WI-38 | ATP luminescence | 72 h | 11100
C=CC(=O)Nc1cc(Nc2nccc(-c3cn(C4CC4)c4ccccc34)n2)c(OC)cc1N(C)CCN(C)C | HCC827 | ATP luminescence | 72 h | 3.3
C=CC(=O)Nc1ccc(CCn2cc(C[C@@]3(O)C[C@@H]4c5cc(OCc6cc(C)cc(C)c6)c(OCc6cc(C)cc(C)c6)cc5CCN4[C@@H](C)C3)nn2)cc1 | ASPC1 | MTT | – | 536
O=C(Nc1cc(OCCN2CCCC2)c2ccccc2n1)c1cc(OCc2ccc(F)cc2)cc(C(=O)Nc2cc(OCCN3CCCC3)c3ccccc3n2)n1 | WI-38 | ATP luminescence | 72 h | 11400
COc1cc(C(=O)c2c(N)sc(CCc3ccccc3)c2C)cc(OC)c1OC | Molt4/C8 | – | – | > 10000
COc1cccc(Oc2ccccc2NC(=O)[C@H](C)NC(=O)c2cccc3ccccc23)c1 | NCI-H358 | – | – | 1800
COc1ccc(CCc2cc(C(=O)c3cc(OC)c(OC)c(OC)c3)c(N)s2)cc1 | Molt4/C8 | – | – | > 10000
Cc1cccc(-n2ncc(Br)c(Br)c2=O)c1 | NHBE | resazurin | 96 h | 1610
CNc1nc2ccccc2n2c(-c3cccc(OC)c3)cnc12 | LS174T | neutral red | 96 h | 868
CC(C)=CCC[C@](C)(O)[C@H]1CC[C@]2(C)[C@@H]1[C@H](O)C[C@@H]1[C@@]3(C)CC[C@H](O[C@@H]4O[C@H](CO)[C@@H](O)[C@H](O)[C@H]4O[C@@H]4O[C@H](CO)[C@@H](O)[C@H](O)[C@H]4O)C(C)(C)[C@@H]3CC[C@]12C | NCI-H358 | MTT | 72 h | > 100000
COc1cc(Nc2nccc(-c3cnn4nc(OC)ccc34)n2)cc(C(F)(F)F)c1 | KARPAS-299 | ATP luminescence | – | 200
[Cl-].[Cl-].[Ti+4].c1cc[cH-]c1.c1cc[cH-]c1 | CAKI-1 | XTT | 72 h | > 200000
COc1cc(-c2oc3cc(O)cc(O)c3c(=O)c2O)ccc1O | RT-4 | ATP luminescence | 72 h | 34300
CC(C)C[C@H](NC(=O)[C@H](Cc1ccccc1)NC(=O)c1cnccn1)B(O)O | DV-90 | ATP luminescence | – | 13
CCN1CCN(c2ccc(Nc3cc(N(C)C(=O)Nc4c(Cl)c(OC)cc(OC)c4Cl)ncn3)cc2)CC1 | AN3-CA | ATP luminescence | 96 h | 39.9

SMILES | cell line | assay | setting | IC50 [nM]
CCN(CC)CCCCNc1ncc2cc(-c3cc(OC)cc(OC)c3)c(NC(=O)NC(C)(C)C)nc2n1 | RT-4 | MTT | 5 days | 5
COc1cc(Nc2nc(CNCc3ccccc3)cc3c(-c4ccccc4)n[nH]c23)cc(OC)c1OC | WI-38 | MTS | 48 h | 8100
NCCCOc1cc(NC(=O)c2cc(OCc3c[nH]nn3)cc(C(=O)Nc3cc(OCCCN)c4ccccc4n3)n2)nc2ccccc12 | WI-38 | ATP luminescence | 72 h | > 40000
Cc1cc(C)cc(COc2cc3c(cc2OCc2cc(C)cc(C)c2)[C@H]2C[C@](O)(Cc4cn(CC5CCCCC5)nn4)C[C@H](C)N2CC3)c1 | ASPC1 | MTT | – | 572
CN(C)CCOc1cc(NC(=O)c2cc(Cl)cc(C(=O)Nc3cc(OCCN(C)C)c4ccccc4n3)n2)nc2ccccc12 | WI-38 | ATP luminescence | 72 h | 4000
Cc1cc(C)cc(COc2cc3c(cc2OCc2cc(C)cc(C)c2)[C@H]2C[C@](O)(Cc4cn(Cc5ccc(S(C)(=O)=O)cc5)nn4)C[C@H](C)N2CC3)c1 | ASPC1 | MTT | – | 537
NCc1cc2c(-c3ccccc3)n[nH]c2c(Nc2ccccc2)n1 | WI-38 | MTS | 48 h | > 10000
C=C(C)C(=O)Nc1ccc(-c2c(-c3ccc(Oc4nccc(C)n4)c(F)c3)c3c(N)ncnc3n2C)cc1 | RT-4 | ATP luminescence | 96 h | 617
CN1CCN(c2ccc3nc(-c4c(N)c5c(F)cccc5[nH]c4=O)[nH]c3c2)CC1 | RT-4 | MTT | 5 days | 100
CCn1c(=O)c(-c2ccc(-c3cncs3)cc2Cl)cc2cnc(Nc3ccc(N4CCN(C)CC4)cc3)nc21 | HPAF-II | MTT | 24 h | 7900
NCCOc1cc(C(=O)Nc2cc(OCCN3CCCC3)c3ccccc3n2)nc(C(=O)Nc2cc(OCCN3CCCC3)c3ccccc3n2)c1 | WI-38 | ATP luminescence | 72 h | 500
Cc1cc(C)cc(COc2cc3c(cc2OCc2cc(C)cc(C)c2)C2CC(O)(Cc4cn(CCCCCCCCCCC(=O)Nc5cccc6c5C(=O)N(C5CCC(=O)NC5=O)C6=O)nn4)CC(C)N2CC3)c1 (stereo not drawn) | ASPC1 | MTT | – | 4800
O=C1C(=Cc2ccccc2)CN(C(=O)c2ccc(C(=O)N3CC(=Cc4ccccc4)C(=O)C(=Cc4ccccc4)C3)cc2)CC1=Cc1ccccc1 | Molt4/C8 | – | – | > 500000
NCCCOc1cc(NC(=O)c2cc(Cl)cc(C(=O)Nc3cc(OCCCN)c4ccccc4n3)n2)nc2ccccc12 | WI-38 | ATP luminescence | 72 h | 600
Cc1cc(C)cc(COc2cc3c(cc2OCc2cc(C)cc(C)c2)[C@H]2C[C@](O)(Cc4cn(Cc5ccc6ccccc6c5)nn4)C[C@H](C)N2CC3)c1 | ASPC1 | MTT | – | 601
CCN1C(=O)N(c2c(F)c(OC)cc(OC)c2F)Cc2cnc3[nH]c(CN4CCOCC4)cc3c21 | AN3-CA | ATP luminescence | 96 h | 40.9
NCCOc1cc(NC(=O)c2cc(OCc3ccc(F)cc3)cc(C(=O)Nc3cc(OCCN)c4ccccc4n3)n2)nc2ccccc12 | WI-38 | ATP luminescence | 72 h | 4900
Cc1cc(C)cc(COc2cc3c(cc2OCc2cc(C)cc(C)c2)[C@H]2C[C@](O)(Cc4cn(Cc5ccc(O)cc5)nn4)C[C@H](C)N2CC3)c1 | ASPC1 | MTT | – | 450
CC(=O)C1=C(C)Nc2sc(C(=O)c3ccc(Cl)c(Cl)c3)c(N)c2C1c1cccnc1 (stereo not drawn) | HMC3 | imaging | – | 41900
Nc1ccn([C@@H]2O[C@H](CO)[C@@H](O)C2(F)F)c(=O)n1 | ASPC1 | MTT | – | 65
CCCCCCCCCc1ccc(C(=O)Nc2cc(C)ccc2C(=O)OC)cc1 | RPE | – | – | > 120000
